Screening data from PubChem BioAssay.
UPR CHOP act: activators of apoptotic CHOP UPR arm, primary screen, cell-based, CHO-CHOP luciferase reporter, luminescence, uHTS. UPR activation; percent of tunicamycin response over DMSO baseline. activation, % at 10 µM. hit rate 0.34% among 330,000;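 active = at 10 µM dose, activation of 40% or more, normalized to positive control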;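 note: 100% = tunicamycin at 10 µg/mL and 0% = DMSO alone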
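Dosing – one dose, 10 µM in 0.5% DMSO · System – CHO-CHOP cells, stable luciferase reporter of PERK-eIF2a-CHOP signalling · Input – 500 cells/well · Control set – tunicamycin 10 µg/mL final as positive, DMSO-only wells as negative · Timing – 6 h compound treatment, 37 °C · Measure – % activation vs tunicamycin · Technique – luminescence read with Steady-Glo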
Dynein transport: inhibitors of GR-EGFP nuclear translocation, primary screen, dynein cargo transport inhibitor project, imaging, high-content, 3617.4 mouse cells | hit rate 0.47% among 220,000 | AID 1381, 2008 | test concentration mostly 20 µM; stimulated with dexamethasone, 1 µM; stronger effect = lower value | z-score, hits read low;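 active = plate z-score of nuclear minus cytoplasmic receptor signal below a set negative limit, without overly bright fluorescence or cell loss, cut at about -3.5 in these data, passing the limit was not always enough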;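 note: z-score of nuclear minus cytoplasmic ring GR-EGFP intensity difference per well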
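Buffer or medium: Induction medium lacking tetracycline, stripped serum | Also added: Dexamethasone agonist, 1.0 µM final, for 30 min | Timing: 48 h induction, 1 h compound, 30 min dex at 37 °C | Detection: Formaldehyde fixation, Hoechst nuclear stain, 10x automated fluorescence imaging | Measure: Nuclear versus cytoplasmic GR-EGFP signal, averaged per well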
T cruzi repl: inhibitors of intracellular T. cruzi growth, primary screen, luminescence, NIH3T3 host cells; AID 1885, 2009; hit rate 1.4% among 300,000; inhibition, % (concentration not given with the values); T. cruzi beta-gal in NIH3T3, 90 h;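 active = mean inhibition across valid replicates above about 55%, limit read from the data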;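 note: signal also drops with host cell toxicity which is not excluded here; 0% = plate median of DMSO wells and 100% = zero luminescence signal; higher percent means less beta-gal luminescence so fewer parasites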
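compound dosing = single 50 nL compound addition per well in DMSO | material = NIH/3T3 host cells with β-galactosidase reporter T. cruzi | input = 5,000 host fibroblasts per well | timing = ≥90 h infection period, 3 h prior cell attachment | read-out basis = percent inhibition of parasite-derived β-gal signal | detection = GalScreen β-gal luminescence, detergent lysis, 60 min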
XBP1 UPR activ: activators of adaptive XBP1 UPR arm, primary screen, cell-based, CHO-XBP1 luciferase reporter, luminescence, uHTS. AID 463104, 2010. hit rate 0.33% among 330,000. IRE1-XBP1 UPR activation; percent of tunicamycin response, DMSO as zero. activation, % at 20 µM;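 active = versus positive control, 20 µM dose yields 30% or more activation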;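 note: 100% = tunicamycin at 10 µg/mL and 0% = DMSO only wells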
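Material: CHO cell line with stable XBP1 luciferase reporter; schedule: 16-18 h cell attachment at 37 °C, then 6 h compound exposure; signal: glow luminescence from Steady-Glo reagent; medium: serum-containing F12 medium, 10% FBS; benchmarks: tunicamycin 10 µg/mL and vehicle-only wells; read-out: percent activation relative to tunicamycin reference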
L major viab: Leishmania major promastigote growth inhibition, primary screen | inhibition, % at 10 µM | AID 1063, 2008 | hit rate 9% among 200,000 | Leishmania major promastigotes, resazurin fluorescence viability; in the data active = inhibition above about 50%;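 note: promastigotes grown with compound for 44 hours at 28 °C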
CHOP inh: inhibitors of CHOP promoter induction, primary screen, cell-based, unfolded protein response, luciferase reporter; CHO-K1 CHOP-promoter luciferase, tunicamycin-induced, 15-18 h; inhibition, % at 10 µM; hit rate 3.8% among 220,000;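 active = compounds that reduced the stress-induced luciferase reporter signal by more than about 70% of percent inhibition, limit read from the data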;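 note: 0% = tunicamycin plus vehicle and 100% = wells without tunicamycin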
Active calls of the source: *; . = not tested or not shown; ! = not active in a repeat. The sample as a whole holds a higher share of hits than the screen did.

SMILES	UPR CHOP act	Dynein transport	T cruzi repl	XBP1 UPR activ	L major viab	CHOP inh
Cc1nc(-n2[nH]c3c(c2=O)CCCC3)[nH]c(=O)c1Cc1ccccc1	24.7	0.335	69.4*	17.9	96.5*	-69.7
CCS(=O)(=O)N1CCN(Cc2ccc([N+](=O)[O-])cc2)CC1	0.6	-0.328	-19.0	-0.5	-5.1	-0.6
CN(C)CCCN(C(=O)c1ccc(S(=O)(=O)N(C)C)cc1)c1nc2ccc(F)cc2s1	0.8	0.323	67.3*	3.1	11.6	7.3
COc1cc2nc(C3CCC3)nc(N3CCN(c4ccccc4OC)CC3)c2cc1OC	1.6	-1.03	30.7	1.9	58.1*	6.2
COc1cccc(-c2nnc(NC(=O)c3ccc(S(=O)(=O)N4CCOCC4)cc3)o2)c1	4.5	-0.216	-97.0	-0.9	96.3*	35.6
O=C(Nc1ccccc1F)N1CCCC1c1cccnc1 (stereo unspecified)	0.9	-1.05	18.5	-1.0	.	28.8
CCOC(=O)N1CCN(c2nc(-c3ccco3)cc(C(F)(F)F)n2)CC1	-3.1	-1.05	8.1	-4.2	11.2	86.1*
Cc1ccc2oc(-c3cccc(NC(=O)c4ccc(Br)o4)c3C)nc2c1	1.5	0.587	0.0	0.9	-7.5	54.4
COc1ccccc1CC(Cc1nc2ccccc2[nH]1)c1nc2ccccc2[nH]1 (stereo unspecified)	2.0	1.66	4.7	-2.1	98.2*	17.9
Cc1ccc(OCCCCn2ccnc2C)c(C)c1	-0.8	-1.02	8.4	-1.7	89.4*	16.1
Cc1cc(C(=O)N/N=C/c2ccc([N+](=O)[O-])cc2)c2ccccc2n1	-1.2	-0.428	-15.3	-2.2	.	-8.9
CCc1ccc(-c2cc(C(F)(F)F)n3nc(C(=O)Nc4c(C)nn(Cc5ccc(F)cc5)c4C)cc3n2)s1	1.2	1.63	50.6	1.0	64.2*	44.4
CC(C)Cc1nc2ccccc2[nH]1	-3.5	-0.688	-6.8	-1.7	.	-1.4
O=C1NC(=S)N(c2cccc(Cl)c2)C12CCCCC2	0.9	0.438	7.5	-2.4	52.2*	57.2
CCOc1ccc(S(=O)(=O)n2cc(-c3ccc(F)cc3)c(N)n2)cc1	1.9	-0.269	6.9	-0.3	-1.2	95.3*
O=S(=O)(c1ccc(Cl)cc1)N1CCC(N2CCCCCC2)CC1	-2.9	0.58	10.6	-2.6	96.9*	29.8
COCCOC(=O)C1=C(C)N(c2ccccc2)C(=S)NC1c1ccccc1C(F)(F)F (stereo unspecified)	-0.9	-0.24	9.6	-3.4	15.2	11.4
Cc1cccc(OCCCCc2c(C)n[nH]c2C)c1C	1.5	-0.391	-4.7	-0.1	9.3	94.6*
CCC(C)C(=O)N1CCc2cc(-c3csc(N)n3)ccc21 (stereo unspecified)	2.3	2.06	15.5	0.2	0.2	-9.8
CC(C)(C)OC(=O)C[C@H]1C/C=C\C[C@H](CC(=O)NCCO)C(=O)N[C@@H](c2ccccc2)COC1=O	-0.8	.	.	-1.7	.	.
CC(=O)Nc1ccc(C(=O)CN2C(=O)NC3(CCOc4ccccc43)C2=O)c(F)c1 (stereo unspecified)	-1.5	.	.	-3.1	.	.
Cc1ccc(-n2nnnc2-c2cnc(-c3cccnc3)nc2C(F)(F)F)cc1	-1.0	-0.518	3.8	-2.3	4.5	41.3
Cc1ccc(Nc2nc(-c3cccnc3)cs2)cc1Cl	8.2	.	59.2*	0.9	.	.
CC(C)Cc1nc(N2CCN(C(=O)c3ccccc3)CC2)c(C#N)c2c1CCC2	0.0	-0.172	39.8	0.2	40.4	79.7*
CNC(=O)c1ccc(N(Cc2ccccc2C)S(C)(=O)=O)cc1	1.6	-0.923	-9.6	2.2	-6.0	4.7
SMILES	UPR CHOP act	Dynein transport	T cruzi repl	XBP1 UPR activ	L major viab	CHOP inh
CCN(CC)S(=O)(=O)c1ccc(OC)c(NC(=O)c2ccc([N+](=O)[O-])cc2)c1	-0.3	0.255	17.3	-5.1	3.2	14.6
CCC(Oc1ccccc1)C(=O)NCCCN1CCOCC1 (stereo unspecified)	1.2	.	11.8	-6.6	.	.
C/C=C1\C(=O)CC2C3CCC4=CC(=O)CC[C@]4(C)C3CC[C@]12C (stereo partly specified)	.	.	.	.	.	12.2
NS(=O)(=O)c1ccc(CCNC(=O)c2coc3ccccc3c2=O)cc1	2.9	.	-11.8	-0.3	.	.
CC(C)c1csc(CN2CCC(n3nccc3NC(=O)Cc3ccccc3)CC2)n1	0.9	.	41.0	-6.6	.	.
O=C(CC1SC(N2CCOCC2)=NC1=O)Nc1ccc(Cl)c(C(F)(F)F)c1 (stereo unspecified)	1.3	.	.	-0.4	.	.
Cc1ccc(OCCOCCN2CCCCC2)c([N+](=O)[O-])c1	-0.4	1.44	-3.5	-0.4	70.3*	30.6
COc1ccc(NC(=O)CCCn2c(=O)c3sccc3n(Cc3ccccc3C)c2=O)cc1	1.9	-0.993	18.2	-2.5	89.3*	22.3
COc1ccc(CCNS(=O)(=O)c2c(C)[nH]c(C)c2C(=O)N2CCCCC2)cc1OC	-1.5	.	-4.2	-3.3	.	.
CC(C)=CCN1CCN(CCC2=C(C)CCCC2(C)C)CC1CCO (stereo unspecified)	2.4	-1.04	17.7	1.9	80.2*	9.3
CC1CCN(c2nc(N3CCCCC3)nc(N3CCCCC3)n2)CC1	0.9	-0.426	10.7	1.4	8.1	3.7
Cc1cccc2cc(CN(C(=S)NCC(C)C)C3CCCC3)c(=O)[nH]c12	2.5	0.0704	5.9	-0.3	64.7*	37.4
Nc1nn(S(=O)(=O)c2ccccc2)cc1-c1cccc([N+](=O)[O-])c1	2.1	-1.03	57.2*	-1.0	2.5	23.1
CN1CCC(OC(=O)c2ccco2)CC1	-0.1	1.01	21.7	-0.6	-3.5	0.2
O=C(c1cc([N+](=O)[O-])cc([N+](=O)[O-])c1)N(Cc1nnc(-c2ccccc2Cl)o1)C1CC1	-1.0	1.28	75.3*	0.7	82.2*	-5.1
COc1ccc(-c2cn(-c3ccccc3)c3[n+]2CCS3)cc1	3.4	0.331	58.1*!	0.2	85.2*!	2.1
O=C(NNC(=S)NC(=O)c1cccs1)c1ccc(NC(=O)c2ccccc2)cc1	1.1	-0.157	9.3	1.4	99.2*	49.1
CCC(=O)N1CCc2cc(S(=O)(=O)NCCCN(CC)Cc3ccccc3)ccc21	0.2	0.338	5.4	-0.1	55.1*	-20.0
O=S1(=O)CCC(NC(=S)NC2CCS(=O)(=O)C2)C1 (stereo unspecified)	3.5	1.67	-1.9	-1.5	-2.0	-3.8
